Source: ChEMBL document CHEMBL4602675, “The Marine Natural Product Manzamine A Inhibits Cervical Cancer by Targeting the SIX1 Protein” (J Nat Prod, 2020)
The source made the active and inactive calls. The calls are words filed in the database; no cut-off is given here.

Assays:
C-33-A [1] = experiment: Cell cycle arrest in human C33A cells assessed as accumulation at Sub G1 phase at 4 uM after 48 hrs by propidium iodide staining based flow cytometric analysis (reference value: 0.8%); type: functional
Summary of the method: (§1)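 Cells in DMEM/10% FBS at 37 °C, 5% CO2 were given 4 μM for 24, 48 or 72 h, with DMSO as control. After trypsinization they were fixed in chilled 70% ethanol on ice for 30 min, treated with RNase A (1 mg/mL) for 30 min at room temperature, and stained with PI (20 μg/mL). At least 10 000 events were read by flow cytometry to give sub-G1, G0/G1, S and G2/M fractions; mean ± SEM.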

C-33-A [2] = experiment: Induction of apoptosis in human C33A cells assessed as viable cells at 4 uM after 48 hrs by Annexin V-FITC/PI double staining based flow cytometric analysis (reference value: 82.8%); type: functional; settings: read-out: Activity
Ca-Ski [3] = experiment: Inhibition of colony formation in human CaSki cells at 2 to 4 uM afer 1 week by crystal violet staining based assay; type: functional, cell-based
Summary of the method: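 Cells were grown in DMEM with 10% FBS, seeded at 1 × 10^3 cells/ml in six-well plates, incubated overnight, then exposed to 2 or 4 μM at 37 °C under 5% CO2 for one week. Colonies were fixed with 4% paraformaldehyde, stained with 0.5% crystal violet and photographed.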

[4] = target: Protein E6 (Human papillomavirus 16) (UniProt P03126); experiment: Inhibition of Human papillomavirus type16 derived E6 in human SiHa cells assessed as increase in p53 protein expression at 2 to 4 uM after 48 hrs by Western blot analysis; type: cell-based
Summary of the method: (§2)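 Cells were seeded at 1 × 10^6 per 100 mm dish and treated next day with 2 or 4 μM for 48 h. They were trypsinised, PBS-washed and lysed in RIPA with protease inhibitors. Equal protein was run on SDS-PAGE and transferred to PVDF. Primary antibodies were used at 1:500, with BSA 3% for blocking and antibodies for CK2α, Rb and pRb, otherwise 5% milk in TBST. HRP secondary at 1:2000, chemiluminescence detection.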

C-33-A [5] = experiment: Induction of apoptosis in human C33A cells assessed as viable cells at 4 uM after 24 hrs by Annexin V-FITC/PI double staining based flow cytometric analysis (reference value: 93.3%); type: functional; settings: read-out: Activity
HeLa [6] = experiment: Induction of apoptosis in human HeLa cells assessed as early apoptotic cells at 4 uM after 24 hrs by Annexin V-FITC/PI double staining based flow cytometric analysis (reference value: 6.3%); type: functional
C-33-A [7] = experiment: Antiproliferative activity against human C33A cells assessed as reduction in cell viability after 72 hrs by CellTiter-Glo assay; type: functional, cell-based
Summary of the method: (§3)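 ATP-based luminescent viability readout. Cells were grown in DMEM with 10% FBS, 2 mM L-glutamine and penicillin-streptomycin at 37 °C, 5% CO2. 2 × 10^4 cells/well were seeded, then exposed the next day to 0–40 μM for 24, 48 or 72 h. % viability = 100 × treated/control. IC50 was fitted from a sigmoid dose-response curve. Run at least three times in quadruplicate; mean ± SEM.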

HeLa [8] = experiment: Antiproliferative activity against human HeLa cells assessed as reduction in cell viability after 72 hrs by CellTiter-Glo assay; type: functional, cell-based; summary of the method: as §3
Ca-Ski [9] = experiment: Cell cycle arrest in human CaSki cells assessed as accumulation at G0/G1 phase at 4 uM after 72 hrs by propidium iodide staining based flow cytometric analysis (reference value: 77.6%); type: functional
HeLa [10] = experiment: Cell cycle arrest in human HeLa cells assessed as accumulation at Sub G1 phase at 4 uM after 72 hrs by propidium iodide staining based flow cytometric analysis (reference value: 3.5%); type: functional; summary of the method: as §1
HeLa [11] = experiment: Antiproliferative activity against human HeLa cells assessed as reduction in cell viability after 48 hrs by CellTiter-Glo assay; type: functional, cell-based; summary of the method: as §3
HeLa [12] = experiment: Cell cycle arrest in human HeLa cells assessed as accumulation at G0/G1 phase at 4 uM after 48 hrs by propidium iodide staining based flow cytometric analysis (reference value: 69.6%); type: functional; summary of the method: as §1
[13] = target: T1, Homeobox protein SIX1 (Homo sapiens) (UniProt Q15475); experiment: Inhibition of SIX1 in human C33A cells at 2 to 4 uM after 48 hrs by Western blot analysis; type: cell-based; settings: C-33-A; summary of the method: as §2
T1 sequence (whole entry): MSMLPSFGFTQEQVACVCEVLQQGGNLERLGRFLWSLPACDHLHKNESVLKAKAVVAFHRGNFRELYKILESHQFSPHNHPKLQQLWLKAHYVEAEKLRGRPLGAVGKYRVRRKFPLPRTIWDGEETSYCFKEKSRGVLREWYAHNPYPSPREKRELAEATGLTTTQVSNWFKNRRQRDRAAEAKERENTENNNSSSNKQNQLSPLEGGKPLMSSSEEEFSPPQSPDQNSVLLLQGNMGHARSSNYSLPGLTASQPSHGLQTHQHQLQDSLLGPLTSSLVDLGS

[14] = target: Protein E6 (Human papillomavirus 16) (UniProt P03126); experiment: Inhibition of Human papillomavirus type16 derived E6 in human CaSki cells assessed as increase in p53 protein expression at 2 to 4 uM after 48 hrs by Western blot analysis; type: cell-based; settings: Ca-Ski; summary of the method: as §2
HeLa [15] = experiment: Induction of apoptosis in human HeLa cells assessed as early apoptotic cells at 4 uM after 48 hrs by Annexin V-FITC/PI double staining based flow cytometric analysis (reference value: 10.7%); type: functional
SiHa [16] = experiment: Cell cycle arrest in human SiHa cells assessed as increase in accumulation at G0/G1 phase at 4 uM incubated for 48 hrs by propidium iodide staining based flow cytometric analysis; type: functional
Summary of the method: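 Cells in DMEM with 10% FBS, 2 mM L-glutamine, pen-strep, 37 °C, 5% CO2; seeded and left overnight, then treated at 4 μM with DMSO as control. Harvested by trypsin at 24, 48 or 72 h, fixed in chilled 70% ethanol 30 min on ice, RNase A (1 mg/mL) 30 min at room temperature, PI (20 μg/mL). Flow cytometry, ≥10 000 events, G0/G1, S, G2/M fractions; mean ± SEM.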

C-33-A [17] = experiment: Induction of apoptosis in human C33A cells assessed as late apoptotic cells at 4 uM after 48 hrs by Annexin V-FITC/PI double staining based flow cytometric analysis (reference value: 2.5%); type: functional
Ca-Ski [18] = experiment: Cell cycle arrest in human CaSki cells assessed as decrease in accumulation at S phase at 4 uM incubated up to 72 hrs by propidium iodide staining based flow cytometric analysis; type: functional; summary of the method: as §1
SiHa [19] = experiment: Antiproliferative activity against human SiHa cells assessed as reduction in cell viability after 48 hrs by CellTiter-Glo assay; type: functional, cell-based; summary of the method: as §3
SiHa [20] = experiment: Antiproliferative activity against human SiHa cells assessed as reduction in cell viability after 24 hrs by CellTiter-Glo assay; type: functional, cell-based; summary of the method: as §3
SiHa [21] = experiment: Cell cycle arrest in human SiHa cells assessed as accumulation at G2/M phase at 4 uM after 24 hrs by propidium iodide staining based flow cytometric analysis (reference value: 17%); type: functional; summary of the method: as §1
Ca-Ski [22] = experiment: Effect on total-Rb in human CaSki cells assessed decrease in Rb protein level at 2 to 4 uM after 48 hrs by Western blot analysis; type: ADME, cell-based; summary of the method: as §2
Ca-Ski [23] = experiment: Cell cycle arrest in human CaSki cells assessed as accumulation at G2/M phase at 4 uM after 24 hrs by propidium iodide staining based flow cytometric analysis (reference value: 27.4%); type: functional; summary of the method: as §1

Sequence of Protein E6 (Human papillomavirus 16) (P03126 whole entry): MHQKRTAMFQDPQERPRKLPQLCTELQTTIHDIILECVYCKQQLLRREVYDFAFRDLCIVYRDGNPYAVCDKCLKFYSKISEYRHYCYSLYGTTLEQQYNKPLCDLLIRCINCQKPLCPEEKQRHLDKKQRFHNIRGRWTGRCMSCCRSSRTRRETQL

`O[C@]12C=C(c3nccc4c3[nH]c3ccccc34)[C@@H]3CCN(CCCC/C=C\CC1)C[C@@]31C[C@@H]3/C=C\CCCCN3[C@H]12` [MANZAMINE A] was tested, and the Activity (C-33-A [1]) was 19.2%, the viability at 4 µM (C-33-A [2]) was 63.6% and the inhibition (Ca-Ski [3]) was “Active”. The inhibition [4] was “Active”, the viability at 4 µM (C-33-A [5]) was 72.7% and the Activity (HeLa [6]) was 10.5%. The IC50 (C-33-A [7]) was 1.6 µM, the IC50 (HeLa [8]) was 5.3 µM and the Activity (Ca-Ski [9]) was 81.7%. It also gave an Activity (HeLa [10]) of 24.3%, an IC50 (HeLa [11]) of 4 µM and an Activity (HeLa [12]) of 63.9%. The inhibition [13] was “Active”, the inhibition [14] was “Active” and the Activity (HeLa [15]) was 59%. The “fold change (FC)” value (SiHa [16]) was 1.2, the Activity (C-33-A [17]) was 15.7% and the Activity (Ca-Ski [18]) was “Active”. It also gave an IC50 (SiHa [19]) of 9.9 µM, an IC50 (SiHa [20]) of 19.9 µM and an Activity (SiHa [21]) of 9.2%. The Activity (Ca-Ski [22]) was “Toxic” and the Activity (Ca-Ski [23]) was 15.2%.
